{"source": "ChEMBL document CHEMBL1250458", "about": "“Targeting the ICB2 site of the topoisomerase IIalpha promoter with a formamido-pyrrole-imidazole-pyrrole H-pin polyamide” (Bioorg Med Chem, 2010)", "key": {"Nucleic Acid [1]": {"tested_on": "Nucleic Acid", "assay": "Binding affinity to ICB2 site of topoisomerase 2alpha cognate sequence ATCGAT at 1 uM after 30 mins by DNase I footprinting assay", "assay_type": "nucleic-acid assay", "method_in_brief": "(§1)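 DNase I footprinting on a PCR-made radiolabeled 131-bp fragment. The fragment was incubated 30 min at room temperature with drug in TN buffer (10 mM Tris, 10 mM NaCl, pH 7). It was then cleaved 3 min with 0.02 U DNase I in buffer containing Mg2+/Mn2+ (pH 8.0) and stopped on dry ice. Products were resolved on a denaturing 10% polyacrylamide urea gel.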"}, "Nucleic Acid [2]": {"tested_on": "Nucleic Acid", "assay": "Binding affinity to ICB2 site of topoisomerase 2alpha cognate sequence ATCGAT at 2 uM after 30 mins by DNase I footprinting assay", "assay_type": "nucleic-acid assay", "method_in_brief": "as §1"}, "B16": {"tested_on": "B16", "assay": "Cytotoxicity against mouse B16 cells after 72 hrs by MTT assay", "assay_type": "cell-based", "conditions": "B16, 72 h", "method_in_brief": "(§2)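 Cells exposed to a compound concentration gradient for 72 h, then MTT added and developed 4 h. Absorbance read; IC50 taken as the concentration giving 50% growth inhibition versus untreated control.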"}, "Nucleic Acid [3]": {"tested_on": "Nucleic Acid", "assay": "Binding affinity to biotinylated ICB2 site of topoisomerase 2alpha cognate sequence ATCGAT by surface plasmon resonance assay", "assay_type": "nucleic-acid assay", "method_in_brief": "(§3)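 SPR at 25 °C with biotinylated DNA hairpins immobilized on a chip, in cacodylic acid buffer pH 6.25 with 0.1 M NaCl. Compound injected at a range of concentrations (up to 4 µM) at 25 µL/min with 400 s dissociation; surface regenerated with glycine pH 2.5. Keq derived from steady-state fits.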"}, "Nucleic Acid [4]": {"tested_on": "Nucleic Acid", "assay": "Binding affinity to ICB2 site of topoisomerase 2alpha cognate sequence TACGAT by isothermal titration microcalorimetry", "assay_type": "nucleic-acid assay", "method_in_brief": "(§4)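 ITC at 25 °C in PO45 buffer. Compound (100 µM) titrated into 2 µM DNA as 50 injections every 240 s after a 300 s delay. A linear fit was subtracted from the integrated heats to remove non-specific heat, giving ΔH.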"}, "Nucleic Acid [5]": {"tested_on": "Nucleic Acid", "assay": "Binding affinity to ICB2 site of topoisomerase 2alpha non-cognate AAATTT assessed as change in melting temperature at 3 uM by thermal denaturation", "assay_type": "nucleic-acid assay", "method_in_brief": "(§5)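 Thermal melting by UV spectrophotometry: DNA hairpin 1 µM with compound 3 µM in PO40 buffer (10 mM phosphate, 12.5 mM Na+, 1 mM EDTA, pH 6.2). ΔTm taken as the difference in Tm between ligand-bound and free DNA.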"}, "Nucleic Acid [6]": {"tested_on": "Nucleic Acid", "assay": "Binding affinity to ICB2 site of topoisomerase 2alpha cognate sequence ATCGAT by isothermal titration microcalorimetry", "assay_type": "nucleic-acid assay", "method_in_brief": "as §4"}, "L1210": {"tested_on": "L1210", "assay": "Cytotoxicity against mouse L1210 cells after 72 hrs by MTT assay", "assay_type": "cell-based", "conditions": "L1210, 72 h", "method_in_brief": "as §2"}, "Nucleic Acid [7]": {"tested_on": "Nucleic Acid", "assay": "Binding affinity to ICB2 site of topoisomerase 2alpha cognate sequence ATCGAT at 6 molar equivalent concentration by circular dichroism spectra analysis", "assay_type": "nucleic-acid assay", "method_in_brief": "(§6)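 CD spectra recorded in a 1 mm cuvette with 2.4 nm bandpass, integration time set as a function of PMT high volts. PO45 buffer (10 mM phosphate, 50 mM Na+, 1 mM EDTA, pH 6.2); run in duplicate.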"}, "NIH3T3": {"tested_on": "NIH3T3", "assay": "Inhibition of topoisomerase 2alpha expression in mouse NIH/3T3 cells up to 80 uM after 4 to 24 hrs by Western blotting", "assay_type": "functional, cell-based", "method_in_brief": "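NIH 3T3 cells held at confluence for 96 h, then treated with compound (40 and 80 µM) for 6 and 24 h. Nuclear extract (50 µg) immunoblotted with polyclonal topoIIα antibody (1:1000), detected by ECL. Lamin A/C used as loading control.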"}, "Nucleic Acid [8]": {"tested_on": "Nucleic Acid", "assay": "Inhibition of nuclear factor Y binding to ICB2 site of topoisomerase 2alpha cognate sequence TACGAT in mouse NIH/3T3 cells at > 3 uM preincubated for 1 hr by electrophoretic mobility shift assay", "assay_type": "cell-based", "conditions": "NIH3T3"}, "Nucleic Acid [9]": {"tested_on": "Nucleic Acid", "assay": "Binding affinity to ICB2 site of topoisomerase 2alpha cognate sequence TACGAT assessed as change in melting temperature at 3 uM by thermal denaturation", "assay_type": "nucleic-acid assay", "method_in_brief": "as §5"}, "Nucleic Acid [10]": {"tested_on": "Nucleic Acid", "assay": "Inhibition of nuclear factor Y binding to ICB2 site of topoisomerase 2alpha cognate sequence TACGAT in mouse NIH/3T3 cells at > 3 uM treated after addition of probe by electrophoretic mobility shift assay", "assay_type": "cell-based", "conditions": "NIH3T3"}, "Nucleic Acid [11]": {"tested_on": "Nucleic Acid", "assay": "Binding affinity to biotin labeled ICB2 site of topoisomerase 2alpha non-cognate AAATTT by surface plasmon resonance assay", "assay_type": "nucleic-acid assay", "method_in_brief": "as §3"}, "Nucleic Acid [12]": {"tested_on": "Nucleic Acid", "assay": "Binding affinity to ICB2 site of topoisomerase 2alpha non-cognate AAATTT by isothermal titration microcalorimetry", "assay_type": "nucleic-acid assay", "method_in_brief": "as §4"}, "Nucleic Acid [13]": {"tested_on": "Nucleic Acid", "assay": "Binding affinity to ICB2 site of topoisomerase 2alpha cognate sequence TACGAT by circular dichroism spectra analysis", "assay_type": "nucleic-acid assay", "method_in_brief": "as §6"}, "Nucleic Acid [14]": {"tested_on": "Nucleic Acid", "assay": "Binding affinity to ICB2 site of topoisomerase 2alpha cognate sequence ATCGAT assessed as change in melting temperature at 3 uM by thermal denaturation", "assay_type": "nucleic-acid assay", "method_in_brief": "as §5"}}, "note": "Activity calls are given as the source filed them. The rule behind the calls is not given here.", "data": [{"molecule": "CN(C)CCCNC(=O)c1cc(NC(=O)c2nc(NC(=O)c3cc(NC=O)cn3C)cn2C)cn1C", "values": [{"measurement": "Activity", "setting": "Nucleic Acid [1]", "value": "inactive"}, {"measurement": "Activity", "setting": "Nucleic Acid [2]", "value": "Active"}]}, {"molecule": "CN(C)CCCNC(=O)c1cc(NC(=O)c2nc(NC(=O)c3cc(NC=O)cn3CCOCCOCCn3cc(NC=O)cc3C(=O)Nc3cn(C)c(C(=O)Nc4cc(C(=O)NCCCN(C)C)n(C)c4)n3)cn2C)cn1C", "values": [{"measurement": "IC50", "setting": "B16", "value": "> 100", "unit": "µM"}, {"measurement": "Ke", "setting": "Nucleic Acid [3]", "value": 5, "unit": "×10⁵ /M"}, {"measurement": "Activity", "setting": "Nucleic Acid [4]", "value": "Active"}, {"measurement": "ΔTm", "setting": "Nucleic Acid [5]", "value": 4, "unit": "°C"}, {"measurement": "Activity", "setting": "Nucleic Acid [6]", "value": "Active"}, {"measurement": "IC50", "setting": "L1210", "value": "> 100", "unit": "µM"}, {"measurement": "Activity", "setting": "Nucleic Acid [7]", "value": "Active"}, {"measurement": "Activity", "setting": "NIH3T3", "value": "inactive"}, {"measurement": "Activity", "setting": "Nucleic Acid [8]", "value": "Active"}, {"measurement": "Activity", "setting": "Nucleic Acid [1]", "value": "Active"}, {"measurement": "ΔTm", "setting": "Nucleic Acid [9]", "value": 3, "unit": "°C"}, {"measurement": "Activity", "setting": "Nucleic Acid [10]", "value": "Active"}, {"measurement": "Ke", "setting": "Nucleic Acid [11]", "value": "inactive"}, {"measurement": "Activity", "setting": "Nucleic Acid [12]", "value": "inactive"}, {"measurement": "Activity", "setting": "Nucleic Acid [2]", "value": "Active"}, {"measurement": "Activity", "setting": "Nucleic Acid [13]", "value": "Active"}, {"measurement": "ΔTm", "setting": "Nucleic Acid [14]", "value": 6, "unit": "°C"}]}]}
